Most compounds without a hit are left out; they make up all but 2.2% or so of the library.
MLLE-PAM2 inh: inhibitors of PABP1 MLLE–PAM2 peptide binding, primary screen, biochemical, fluorescence polarization, FITC-PAM2, GST-MLLE. Polyadenylate-binding protein 1 (Homo sapiens), P11940. inhibition, % at 20 µM. hit rate 0.36% among 360,000. AID 588489, 2011; in the data active = inhibition above about 35%, passing the limit was not always enough
IMP-1 inhibitor: IMP-1 metallo-beta-lactamase inhibitors, primary screen, biochemical, epi-absorbance readout, Pseudomonas aeruginosa enzyme | metallo-beta-lactamase IMP-1 (Pseudomonas aeruginosa) | purified IMP-1, nitrocefin hydrolysis, epi-absorbance fluorescence | hit rate 0.45% among 290,000 | inhibition, % at 5.6 µM;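 active = inhibition above the mean plus 3 SD of all compounds in the same screening run, cut at about 4.5% in these data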
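Test system: recombinant IMP-1 enzyme, purified / Medium: HEPES buffer pH 7.1 with ZnSO4 and Brij 35 / Doses: single dose, 5.6 µM / Times: 25 °C, 15 min preincubation, 25 min reaction / Detection: Epi-absorbance via hydrolysed-nitrocefin quenching of white-plate fluorescence, 480/530 nm, EDTA stop / Evaluation: percent inhibition from optical density relative to buffer-blank wells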
PABP polyA inh: PABP poly(A) RNA binding inhibitors, primary screen, biochemical, fluorescence polarization, uHTS; calls only at 35 µM; hit rate 1% among 290,000; Polyadenylate-binding protein 1 (Homo sapiens), P11940;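 also: calls also rest on retests at 20 µM and on dose response follow-up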
VIM-2 inhibitor: VIM-2 metallo-beta-lactamase inhibitors, primary screen, biochemical, epi-absorbance readout, Pseudomonas aeruginosa enzyme. purified VIM-2, nitrocefin hydrolysis, epi-absorbance fluorescence. AID 1527, 2009. hit rate 0.89% among 290,000. inhibition, % at 5.6 µM;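 active = inhibition above the mean of all tested compounds plus 3 SD, cutoff set per screening run, cut at about 7.5% in these data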;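 also: red hydrolysis product quenches plate fluorescence so inhibitors raise well fluorescence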
eIF4H FP inh: human eIF4H binding inhibitors, primary screen, translation initiation inhibitor project, biochemical, uHTS, fluorescence polarization; hit rate 0.94% among 290,000; Eukaryotic translation initiation factor 4H (Homo sapiens), Q15056; eIF4H fluorescence polarization binding assay; inhibition, % at 35 µM;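 also: calls also rest on retests at 20 µM and on dose response follow-up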
A number is an active result; i = inactive; ? = inconclusive; nt = not tested or not shown; + = active, no number; ! = a repeat was not active. Unless noted, no rule for the calls is given here.

SMILES | MLLE-PAM2 inh | IMP-1 inhibitor | PABP polyA inh | VIM-2 inhibitor | eIF4H FP inh
C=CCn1c(C)c(/C=C/c2cc[n+](C)cc2)c2ccccc21 | i | i | ? | 9.3 | ?
CCS(=O)c1ccccc1C(=O)OCC(=O)Nc1cccc(S(=O)(=O)N2CCCCC2)c1 (stereo not drawn) | i | nt | nt | nt | nt
COc1ccc2[nH]c3c(c2c1)CCN1C(=O)C(CC(=O)NCc2ccco2)C[C@H](C(=O)N2CCOCC2)[C@@]31C (stereo partly drawn) | i | nt | nt | nt | nt
Cc1cc(-c2[nH]nc3c2C(c2ccsc2)C(C#N)=C(N)O3)c(C)s1 (stereo not drawn) | i | i | i | i | i
Cc1ccc2c(c1)N1C(=O)c3ccccc3C1C1=C(CC(C)(C)CC1=O)N2 (stereo not drawn) | i | i | i | i | +
Cc1c(C)c2ccc(OC(C)C(=O)N[C@@H](Cc3c[nH]c4ccccc34)C(=O)O)c(C)c2oc1=O (stereo partly drawn) | i | i | i | i | i
O=C(CSc1nc(Cc2ccccc2)nc2ccccc12)Nc1ccc2c(c1)OCCO2 | 38 | i | i | i | i
CCOc1ccc(C(=O)N[C@H](C(=O)N2CCN(c3ncccn3)CC2)C(C)C)cc1 | i | nt | nt | nt | nt
CCCN1CCN(CCCNC(=O)Cn2ncc3c4ccccc4n(C)c3c2=O)CC1 | i | i | i | i | i
CN(CCO)c1nc(N)c2c(N)nc3c(c2c1C#N)CC(=O)N3C1CCCC1 | nt | i | + | i | ?
Cn1c(CNC(=O)CNS(=O)(=O)c2ccc(Cl)cc2)cc(=O)n(C)c1=O | i | i | i | i | i
CCCc1cc2c(cc1NC(=O)c1ccccc1C)OCO2 | i | i | i | i | i
CC(C)CCNC(=O)c1ccc(-c2ccccc2)cc1 | nt | i | i | i | i
CCCCn1c(-c2ccc(C(C)(C)C)cc2)nc2cc3[nH]c(=O)c(C(C)C)nc3cc21 | i | i | + | i | i
Cc1ccccc1C(=O)N=c1c(C#N)cc2c(=O)n3cccc(C)c3nc2n1Cc1ccco1 | nt | i | i | i | i
CC1(C)Oc2ccc3ccc(=O)oc3c2C(/C=N/O)=C1Cl | i | i | nt | i | nt
CCN(CC)CCCN1C(=O)C(O)=C(C(=O)c2ccc(C)o2)C1c1ccc(C)o1 (stereo not drawn) | i | i | + | i | i
C[C@H](NC(=O)c1ccco1)C(=O)NCc1cccs1 | i | nt | nt | nt | nt
CC1(C(=O)Nc2cnc3ccccc3c2)CCN1CCOc1ccccc1 (stereo not drawn) | i | nt | nt | nt | nt
CCCN1CCN(CCCNC(=O)c2cc3c(=O)[nH]c4ccccc4c3s2)CC1 | i | i | ? | 10 | i
Cc1ccc(C)n1-c1nccc(-c2cccs2)n1 | i | i | + | i | 91
COc1ccc(N2C(=O)CC(C#N)=C2N)cc1 | i | i | i | i | i
CCN(CC)c1ncnc2c1sc1nc(N3CCOCC3)c3c(c12)CCC3 | nt | 7.0 | i | i | i
COc1ccc2[nH]c(C(=O)O)c(CCNC(C)=O)c2c1 | i | i | i | i | i
O=C(OCc1cn([C@H]2C[C@H](c3ccc(Cl)cc3)N(C(=O)c3cccs3)C[C@@H]2O)nn1)c1ccccc1 | i | nt | nt | nt | nt
SMILES | MLLE-PAM2 inh | IMP-1 inhibitor | PABP polyA inh | VIM-2 inhibitor | eIF4H FP inh
Cc1cccc(NC(=S)NNC(=O)c2csc3c2CCCC3)c1 | 38 | i | i | i | i
Oc1ccc(C(=S)N2CCCC2)cc1 | i | i | i | i | i
COc1ccc(CN2CC(=O)N3[C@H]4c5ccccc5OC[C@@H]4[C@H](c4ccccc4)[C@]3(C)C2=O)cc1 | 43 | nt | nt | nt | nt
COc1ccc(/C=N/NC(=O)c2nn(-c3ccccc3)c(=O)c3c(N)scc23)cc1 | i | i | i | i | 71
Cc1cccc(-c2n[nH]c(=S)n2Cc2ccccc2)c1 | i | i | i | i | i
CSCCC(NC(=O)c1ccco1)C(=O)N(C)CC(=O)Nc1ccccc1Br (stereo not drawn) | i | nt | nt | nt | nt
CC(C)N1CC(O)=C(c2nc3ccccc3c(=O)[nH]2)C1=N | i | i | i | 10 | i
CCN(CC)c1ccc(N2C(=O)CSC2=S)cc1 | i | i | i | i | 62
CC(C)Oc1cccc(C(=O)Nc2ccc(N3CCN(C)CC3)cc2)c1 | i | i | i | 12 | i
CN1CCN(NC(=O)CC(C)(C)C)CC1 | i | i | i | i | i
CCCCCC(=O)Nc1nc(C)c(-c2csc(Nc3cc(Cl)ccc3C)n2)s1 | i | 12 | i | i | i
CC1OC2(C)OC(=N)C1(C#N)C(C#N)(C#N)C2c1ccccc1 (stereo not drawn) | i | i | i | i | ?
CCN1CCN(Cc2c(O)ccc3c2O/C(=C\C=C\c2ccccc2OC)C3=O)CC1 | i | 28 | i | i | ?
O=C(NC(c1ccc(-c2ccccc2)cc1)c1cnccn1)C1CCN(CCCOc2ccccc2)CC1 (stereo not drawn) | i | nt | nt | nt | nt
COc1cc2c(cc1NC(=O)c1cccc([N+](=O)[O-])c1)oc1ccccc12 | i | i | i | i | i
NC(=O)c1cc(Cl)ccc1OCC(=O)NC1CC1 | i | nt | nt | nt | nt
Cc1cccn2c(CNCCCn3ncc4ccccc43)c(C(=O)N3CCCCC3)nc12 | i | i | + | i | i
Fc1cccc(Cc2c(-c3ccccc3)nc3c(Cl)cc(C(F)(F)F)cn23)c1 | i | nt | nt | nt | nt
O=C1N=C(N2CCCCC2)S/C1=C\c1ccc(Br)cc1 | i | 4.7 | i | i | i
O=C(O)CCN1C(=O)/C(=C2\C(=O)N(Cc3ccc(F)cc3)c3ccccc32)SC1=S | i | 51 | i | i | i
O=C(COc1ccc(Br)cc1)NNC(=O)c1ccc(-n2cncn2)c([N+](=O)[O-])c1 | 58 | nt | nt | nt | nt
O=C(NCCOc1ccccc1)C1=CC=CN2CCS(=O)(=O)N=C12 | i | nt | nt | nt | nt
CCOC(=O)COc1cccc2c(=O)n(CC(=O)N3CCCCC3)ccc12 | i | i | + | i | 103
CCc1cccc(CC)c1NC(=O)CSc1nnc(CCC(=O)O)c(=O)[nH]1 | 39 | i | i | i | i
COC(=O)c1ccc2c(=O)n(CCO)c(=S)[nH]c2c1 | i | i | i | i | i
CCCSC1=N/C(=C\C=C\c2ccco2)C(=O)S1 | i | i | + | i | 94
O=C1C(Cl)=C(Nc2ccccc2O)C(=O)N1c1ccccc1 | i | i | i | 9.3 | i
O=C(O)c1ccc(CP(=O)(c2ccccc2)c2ccccc2)cc1 | i | i | i | i | i
N#CC(c1nc2ccccc2nc1N1CCCC1)S(=O)(=O)c1ccccc1 (stereo not drawn) | i | i | ? | i | ?
COc1cccc(/C=C2\SC(=S)N(CCC(=O)NC3C=CS(=O)(=O)C3)C2=O)c1 (stereo not drawn) | i | 8.2 | i | i | i

Source: PubChem
